Reference: ChEMBL document CHEMBL4689842, “EUbOPEN Chemogenomics Library wave 1” (2021)

How the values were obtained:
Format in all cases: toxicity, cell-based
Fibroblast [1] = assay: Multiplex assay against human fibroblast
Outline: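 Hoechst33342, BioTracker Green Microtubule Cytoskeleton Dye, MitoTracker Red and Annexin V Alexa Fluor 680 were added to live cells at seeding, and imaging on a CQ1 microscope at 37°C and 5% CO2 followed compound addition. Gating by CellPathfinder machine learning separated cells into Hoechst high-intensity objects or normal cells, then normal cells into healthy, pyknosed or fragmented nuclei, then pyknosed cells into mitotic or apoptotic. Per cents of healthy-nucleus cells are reported for the tubulin, mitochondrial-mass and membrane-permeability phenotypes.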

HEK-293T = assay: Incucyte cell viability with HEK293T; conditions: human, 10 µM, compound concentration 10 uM; note: filed as whole numbers so only -1 and 0 and 1 occur
Fibroblast [2] = assay: Incucyte cell viability with human fibroblast; conditions: 10 µM, compound concentration 10 uM; note: filed as whole numbers so only -1 and 0 and 1 occur
U2OS = assay: Incucyte cell viability with U2OS; conditions: human, 10 µM, compound concentration 10 uM; note: filed as whole numbers so only -1 and 0 and 1 occur
[3] = 12 h, 1 µM, compound concentration 1 uM, replicate 1
[4] = 12 h, 1 µM, compound concentration 1 uM, replicate 2
[5] = 12 h, 10 µM, compound concentration 10 uM, replicate 1
[6] = 12 h, 10 µM, compound concentration 10 uM, replicate 2
[7] = 24 h, 1 µM, compound concentration 1 uM, replicate 1
[8] = 24 h, 1 µM, compound concentration 1 uM, replicate 2
[9] = 24 h, 10 µM, compound concentration 10 uM, replicate 1
[10] = 24 h, 10 µM, compound concentration 10 uM, replicate 2
[11] = 0 h, replicate number 1, timepoint 0 hours
[12] = 6 h, replicate number 1, timepoint 6 hours
[13] = 12 h, replicate number 1, timepoint 12 hours
[14] = 18 h, replicate number 1, timepoint 18 hours
[15] = 24 h, replicate number 1, timepoint 24 hours

For `CN(C)CCOc1ccc(-c2nc(-c3ccncc3)c(-c3ccc4c(c3)CC/C4=N\O)[nH]2)cc1` [SB590885], the “Population Apoptotic (%)” value (Fibroblast [1]; [3]) was 86%, the “Population Fragmented Nuclei (%)” value (Fibroblast [1]; [3]) was 40% and the “Population Healthy Nuclei (%)” value (Fibroblast [1]; [3]) was 29%. For the same compound, the “Population Hoechst High Intensity Objects (%)” value (Fibroblast [1]; [3]) was 31%, the “Population Membrane Permeable-Phenotype (%)” value (Fibroblast [1]; [3]) was 4% and the “Population Mitochondria Different-Phenotype (%)” value (Fibroblast [1]; [3]) was 1%. The “Population Mitotic Cells (%)” value (Fibroblast [1]; [3]) was 13%, the “Population Normal (%)” value (Fibroblast [1]; [3]) was 68% and the “Population Pyknosed Nuclei (%)” value (Fibroblast [1]; [3]) was 30%. For the same compound, the “Population Tubulin-Different-Phenotype (%)” value (Fibroblast [1]; [3]) was 12%, the “Total Cell Count” value (Fibroblast [1]; [3]) was 562 and the “Population Apoptotic (%)” value (Fibroblast [1]; [4]) was 87%. The “Population Fragmented Nuclei (%)” value (Fibroblast [1]; [4]) was 44%, the “Population Healthy Nuclei (%)” value (Fibroblast [1]; [4]) was 3% and the “Population Hoechst High Intensity Objects (%)” value (Fibroblast [1]; [4]) was 32%. For the same compound, the “Population Membrane Permeable-Phenotype (%)” value (Fibroblast [1]; [4]) was 10%, the “Population Mitochondria Different-Phenotype (%)” value (Fibroblast [1]; [4]) was 5% and the “Population Mitotic Cells (%)” value (Fibroblast [1]; [4]) was 12%. For the same compound, the “Population Normal (%)” value (Fibroblast [1]; [4]) was 67%, the “Population Pyknosed Nuclei (%)” value (Fibroblast [1]; [4]) was 52% and the “Population Tubulin-Different-Phenotype (%)” value (Fibroblast [1]; [4]) was 42%. The “Total Cell Count” value (Fibroblast [1]; [4]) was 833, the “Population Apoptotic (%)” value (Fibroblast [1]; [5]) was 84% and the “Population Fragmented Nuclei (%)” value (Fibroblast [1]; [5]) was 38%. For the same compound, the “Population Healthy Nuclei (%)” value (Fibroblast [1]; [5]) was 48%, the “Population Hoechst High Intensity Objects (%)” value (Fibroblast [1]; [5]) was 14% and the “Population Membrane Permeable-Phenotype (%)” value (Fibroblast [1]; [5]) was 4%. The “Population Mitochondria Different-Phenotype (%)” value (Fibroblast [1]; [5]) was 5%, the “Population Mitotic Cells (%)” value (Fibroblast [1]; [5]) was 15% and the “Population Normal (%)” value (Fibroblast [1]; [5]) was 85%. The “Population Pyknosed Nuclei (%)” value (Fibroblast [1]; [5]) was 12%, the “Population Tubulin-Different-Phenotype (%)” value (Fibroblast [1]; [5]) was 13% and the “Total Cell Count” value (Fibroblast [1]; [5]) was 245. The “Population Apoptotic (%)” value (Fibroblast [1]; [6]) was 100%, the “Population Fragmented Nuclei (%)” value (Fibroblast [1]; [6]) was 69% and the “Population Healthy Nuclei (%)” value (Fibroblast [1]; [6]) was 28%. The “Population Hoechst High Intensity Objects (%)” value (Fibroblast [1]; [6]) was 50%, the “Population Membrane Permeable-Phenotype (%)” value (Fibroblast [1]; [6]) was 11% and the “Population Mitochondria Different-Phenotype (%)” value (Fibroblast [1]; [6]) was 16%. For the same compound, the “Population Mitotic Cells (%)” value (Fibroblast [1]; [6]) was 0%, the “Population Normal (%)” value (Fibroblast [1]; [6]) was 49% and the “Population Pyknosed Nuclei (%)” value (Fibroblast [1]; [6]) was 1%. The “Population Tubulin-Different-Phenotype (%)” value (Fibroblast [1]; [6]) was 22%, the “Total Cell Count” value (Fibroblast [1]; [6]) was 128 and the “Population Apoptotic (%)” value (Fibroblast [1]; [7]) was 88%. For the same compound, the “Population Fragmented Nuclei (%)” value (Fibroblast [1]; [7]) was 50%, the “Population Healthy Nuclei (%)” value (Fibroblast [1]; [7]) was 40% and the “Population Hoechst High Intensity Objects (%)” value (Fibroblast [1]; [7]) was 43%. For the same compound, the “Population Membrane Permeable-Phenotype (%)” value (Fibroblast [1]; [7]) was 1%, the “Population Mitochondria Different-Phenotype (%)” value (Fibroblast [1]; [7]) was 0% and the “Population Mitotic Cells (%)” value (Fibroblast [1]; [7]) was 11%. The “Population Normal (%)” value (Fibroblast [1]; [7]) was 56%, the “Population Pyknosed Nuclei (%)” value (Fibroblast [1]; [7]) was 8% and the “Population Tubulin-Different-Phenotype (%)” value (Fibroblast [1]; [7]) was 5%. The “Total Cell Count” value (Fibroblast [1]; [7]) was 552, the “Population Apoptotic (%)” value (Fibroblast [1]; [8]) was 90% and the “Population Fragmented Nuclei (%)” value (Fibroblast [1]; [8]) was 36%. For the same compound, the “Population Healthy Nuclei (%)” value (Fibroblast [1]; [8]) was 3%, the “Population Hoechst High Intensity Objects (%)” value (Fibroblast [1]; [8]) was 35% and the “Population Membrane Permeable-Phenotype (%)” value (Fibroblast [1]; [8]) was 20%. For the same compound, the “Population Mitochondria Different-Phenotype (%)” value (Fibroblast [1]; [8]) was 5%, the “Population Mitotic Cells (%)” value (Fibroblast [1]; [8]) was 9% and the “Population Normal (%)” value (Fibroblast [1]; [8]) was 64%. For the same compound, the “Population Pyknosed Nuclei (%)” value (Fibroblast [1]; [8]) was 59%, the “Population Tubulin-Different-Phenotype (%)” value (Fibroblast [1]; [8]) was 25% and the “Total Cell Count” value (Fibroblast [1]; [8]) was 821. The “Population Apoptotic (%)” value (Fibroblast [1]; [9]) was 67%, the “Population Fragmented Nuclei (%)” value (Fibroblast [1]; [9]) was 35% and the “Population Healthy Nuclei (%)” value (Fibroblast [1]; [9]) was 51%. For the same compound, the “Population Hoechst High Intensity Objects (%)” value (Fibroblast [1]; [9]) was 14%, the “Population Membrane Permeable-Phenotype (%)” value (Fibroblast [1]; [9]) was 6% and the “Population Mitochondria Different-Phenotype (%)” value (Fibroblast [1]; [9]) was 3%. The “Population Mitotic Cells (%)” value (Fibroblast [1]; [9]) was 32%, the “Population Normal (%)” value (Fibroblast [1]; [9]) was 85% and the “Population Pyknosed Nuclei (%)” value (Fibroblast [1]; [9]) was 13%. For the same compound, the “Population Tubulin-Different-Phenotype (%)” value (Fibroblast [1]; [9]) was 9%, the “Total Cell Count” value (Fibroblast [1]; [9]) was 299 and the “Population Apoptotic (%)” value (Fibroblast [1]; [10]) was 100%. The “Population Fragmented Nuclei (%)” value (Fibroblast [1]; [10]) was 70%, the “Population Healthy Nuclei (%)” value (Fibroblast [1]; [10]) was 28% and the “Population Hoechst High Intensity Objects (%)” value (Fibroblast [1]; [10]) was 53%. For the same compound, the “Population Membrane Permeable-Phenotype (%)” value (Fibroblast [1]; [10]) was 31%, the “Population Mitochondria Different-Phenotype (%)” value (Fibroblast [1]; [10]) was 18% and the “Population Mitotic Cells (%)” value (Fibroblast [1]; [10]) was 0%. The “Population Normal (%)” value (Fibroblast [1]; [10]) was 46%, the “Population Pyknosed Nuclei (%)” value (Fibroblast [1]; [10]) was 1% and the “Population Tubulin-Different-Phenotype (%)” value (Fibroblast [1]; [10]) was 37%. The “Total Cell Count” value (Fibroblast [1]; [10]) was 122, the “Growth Rate” value (HEK-293T; [11]) was 1 and the “Growth Rate” value (HEK-293T; [12]) was 0. For the same compound, the “Growth Rate” value (HEK-293T; [13]) was 0, the “Growth Rate” value (HEK-293T; [14]) was 0 and the “Growth Rate” value (HEK-293T; [15]) was 0. For the same compound, the “Growth Rate” value (Fibroblast [2]; [11]) was 0, the “Growth Rate” value (Fibroblast [2]; 18 h, replicate number 2, timepoint 18 hours) was 1 and the “Growth Rate” value (Fibroblast [2]; [15]) was 1. For the same compound, the “Growth Rate” value (Fibroblast [2]; 24 h, replicate number 2, timepoint 24 hours) was 0, the “Growth Rate” value (U2OS; 0 h, replicate number 2, timepoint 0 hours) was 1 and the “Growth Rate” value (U2OS; [12]) was 0. For the same compound, the “Growth Rate” value (U2OS; [13]) was 0, the “Growth Rate” value (U2OS; [14]) was 0 and the “Growth Rate” value (U2OS; [15]) was 0.
